# Bioassay records (PubChem)
# The list is not random: actives were taken first. Their share in the collection is about 3.7%.
# SR-BI uptake up – enhances SR-BI lipid uptake from DiI-HDL; activation, % at 12.5 µM; CHO ldlA[mSR-BI] cells, DiI-HDL uptake fluorescence, 3 h; 100 = double the neutral-control signal; 320,000 compounds, 0.096% hits;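 active means mean replicate activation of at least 60% and every replicate at or above 60%; inconclusive means mean or all-replicate condition met, but not both; inactive means mean below 60% and not all replicates reaching 60%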;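 further: 0% = median plate neutral-control signal and 100% = twice that signal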
#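 system = CHO ldlA[mSR-BI] cells, LDL receptor-null, SR-BI overexpressing | medium = Ham's F12 with 0.5% BSA, HEPES 25 mM, pH 7.4 | probe or stimulus = DiI-HDL 10 µg/mL | compound dosing = single-point compound dose | incubation = compound exposure 3 h, 37 °C | technique = DiI fluorescence, bottom read | read-out = cell-associated DiI fluorescence as measure of HDL uptake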
# SR-BI DiI inh – inhibitors of mouse SR-BI mediated HDL lipid uptake; Q61009; ldlA[mSR-BI] CHO cells, DiI-HDL uptake fluorescence, 3 h; inhibition, % at 12.5 µM; 320,000 compounds, 0.96% hits; AID 488896;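 active means mean replicate inhibition of at least 70% and a set share of replicates each scoring 70 or more; inconclusive means meets just one of the two criteria; inactive means fails both criteria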;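 further: 0% = median of neutral control wells and 100% = median of positive control wells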
# Target sequence (Q61009 whole entry, looked up): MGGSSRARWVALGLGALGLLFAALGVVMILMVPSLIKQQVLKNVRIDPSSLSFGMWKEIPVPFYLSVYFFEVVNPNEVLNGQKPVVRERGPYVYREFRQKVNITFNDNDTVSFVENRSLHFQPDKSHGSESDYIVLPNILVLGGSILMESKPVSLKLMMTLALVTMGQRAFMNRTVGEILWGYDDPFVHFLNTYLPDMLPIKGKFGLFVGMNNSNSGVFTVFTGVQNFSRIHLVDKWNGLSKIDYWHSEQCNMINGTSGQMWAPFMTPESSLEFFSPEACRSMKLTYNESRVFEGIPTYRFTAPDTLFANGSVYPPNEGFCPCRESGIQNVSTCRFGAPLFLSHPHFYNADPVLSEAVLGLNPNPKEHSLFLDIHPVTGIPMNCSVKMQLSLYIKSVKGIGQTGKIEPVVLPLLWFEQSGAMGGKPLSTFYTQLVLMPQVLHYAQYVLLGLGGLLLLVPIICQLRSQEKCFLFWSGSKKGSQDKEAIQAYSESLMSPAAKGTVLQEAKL
# GAA850 FXN act – activators of GAA850 frataxin (FXN) promoter; AID 540364; activation, % at 6 µM; HEK293 lucGAA850 FXN promoter luciferase reporter, 24 h; percent of 10 µM SAHA response; 360,000 compounds, 0.56% hits;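 active means activation above the average of all compounds screened plus 3 SD, cutoff fixed separately per campaign, cut at about 7.5% in these data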;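 further: 0% = DMSO wells and 100% = 10 µM SAHA wells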
# AHR act – activates the human aryl hydrocarbon receptor; P35869; AHR-responsive luciferase reporter cells, luminescence; activation, % at 5 µM; 320,000 compounds, 2.5% hits; in the data active means activation above about 47%;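 further: 0% = vehicle wells and 100% = reference agonist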
# GASC-1 inh – blocks human GASC-1 demethylase activity; 330,000 compounds, 0.069% hits; inhibition, % at 2.35 µM; GST-JMJD2C(1-420) H3K9me3 demethylation, DELFIA europium; AID 2099; Q9H3R0;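 active means more than half of a compound's replicate wells show inhibition beyond 50%, single wells judged on their own value; inconclusive means some, but no more than half, of replicates pass 50% inhibition; inactive means no replicate passes 50% inhibition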;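 further: signal counts dimethyl H3K9 product captured on neutravidin plate; 0% = median of DMSO wells and 100% = 0.3 times that DMSO median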
# The depositor's hits bear a star; i = inactive; ? = inconclusive; / = not tested or not shown.
SMILES,SR-BI uptake up,SR-BI DiI inh,GAA850 FXN act,AHR act,GASC-1 inh
CSC1=C(C#N)C(c2ccccc2Cl)C2=C(N1)c1ccccc1C2=O (stereo not drawn),-37,37,1,3,7
COc1cccc(NC(=O)N2CCN(c3cccc(C)c3C)CC2)c1,-71,71*,1,3,4
Cc1c(/C=N\NC(=O)C2COc3ccccc3O2)c2ccccc2n1C (stereo not drawn),-12,12,0,51*,-9
CC(Oc1ccccc1Cl)C(=O)Nc1ccccc1C(=O)N1CCOCC1 (stereo not drawn),16,-16,0,1,-15
O=C(Nc1ccc(Cl)c(Cl)c1)Nc1ccccc1O,-78,78*,3,27,-8
O=C(Nc1ccccc1)c1sc2cc(C(F)(F)F)cnc2c1-c1cccs1,-71,71*,3,7,4
Cc1nn(C(C)C(=O)N2CCc3ccccc32)c(C)c1[N+](=O)[O-] (stereo not drawn),13,-13,1,63*,-2
O=C(Nc1nc2c(Cl)cccc2s1)C1CC1,28,-28,-1,55*,3
Nc1[nH]nc2c1NN(c1ccc(Cl)cc1Cl)N2,40,-40,0,75*,-4
CC(C)CCN1CC(O)=C(c2nc(-c3ccc(Cl)cc3)cs2)C1=N,-76,76*,3,21,29
Fc1ccccc1/C=N/NC(=S)Nc1ccc(Cl)cc1Cl,-10,10,-3,77*,1
CCn1c(NC(=O)c2cccc(Cn3cc(Cl)cn3)c2)nc2ccccc21,-93,93*,0,40,5
CCC1C(=O)n2nc(-c3ccccc3)cc2N=C1C (stereo not drawn),-3,3,-1,51*,6
Cc1ccc(NS(=O)(=O)c2cc([N+](=O)[O-])ccc2NNC(=S)Nc2cccc(Cl)c2)c(C)c1,-95,95*,3,2,23
CCOC(=O)N1CCN(C(=S)NC(=O)c2cncc(Br)c2)CC1,69*,-69,2,1,-2
CC(C)(C)C1CCC(=NNC(=O)c2ccccc2-n2cccc2)CC1 (stereo not drawn),?,-121,3,70*,5
N#Cc1cccc(NC(=O)CN2NS(=O)(=O)c3ccccc3C2=O)c1,30,-30,-2,0,6
Cc1ccc(-n2c(SCC(=O)NCC3CCCO3)nc3n[nH]c(C)c3c2=N)cc1Cl (stereo not drawn),-51,51,-3,59*,12
C[C@@H](NC(=O)[C@@H]1Cc2ccccc2CN1)C(=O)NC1CCCCC1,37,-37,0,2,27
Cc1c(C(=O)NCc2ccccn2)oc2ccc(Br)cc12,-71,?,3,48*,-1
CCCCC(=O)Nc1nc(C)c(-c2csc(Nc3cc(Cl)ccc3OC)n2)s1,-88,88*,1,70*,2
NC(=O)CN(C/C=C/c1ccccc1)C/C=C/c1ccccc1,18,-18,1,55*,-2
COc1cccc(C(=O)/C=C2\Sc3ccccc3N2C)c1,-83,83*,7,58*,0
C=CCNC(=S)Nc1sc2c(c1C(=O)OCC)CC(C(C)C)OC2 (stereo not drawn),-74,74*,1,3,11
Fc1ccc(NC(=S)Nc2ccc(Cl)cc2Cl)cc1,/,/,/,-2,45
SMILES,SR-BI uptake up,SR-BI DiI inh,GAA850 FXN act,AHR act,GASC-1 inh
CCOc1ccc(NS(=O)(=O)c2cccc(C(=O)N(C)Cc3ccco3)c2)cc1,12,-12,-1,-1,2
C/C(=N\NC(=S)Nc1ccc(C(C)C)cc1)c1ccc2c(c1)OCO2,-29,29,3,34,-10
O=c1[nH]c2cc3c(cc2cc1CN(Cc1cccnc1)C(=S)NCc1ccco1)OCO3,7,-7,0,66*,-6
O=C(Nc1nccs1)c1ccc(-c2ccc([N+](=O)[O-])cc2)o1,-37,37,4,6,7
COC(=O)C(Cc1ccccc1)NC(=O)COc1ccc(C(C)(C)C)cc1 (stereo not drawn),-2,2,-1,-1,61*
CCN(CC(=O)Nc1cccc(S(=O)(=O)N(C)c2ccccc2)c1)Cc1cccs1,-27,27,-1,-2,/
COc1cc(C(=O)Nc2cccc(-c3cn4cccnc4n3)c2)cc(OC)c1OC,-37,37,0,5,i
O=C(C1=C(O)C(=O)N(c2ncccn2)C1c1ccc(Cl)cc1)c1ccco1 (stereo not drawn),23,-23,-2,75*,-14
CC1(C)Nc2ccccc2C(=O)N1c1ccc(Br)cc1,/,/,1,59*,-12
COc1cccc(C(=O)Nc2nc(-c3ccc(S(=O)(=O)N4CCOCC4)cc3)cs2)c1,-65,65,-6,-4,-12
COc1ccccc1NC(=O)Nc1sccc1-c1nc2ccccc2s1,/,/,0,33,-10
Cc1n[nH]c(=O)nc1N/N=C/c1ccco1,3,-3,5,13,12
COc1ccccc1N(C(=O)c1ccco1)C(C(=O)NC1CCCCC1)c1cc(OC)c(OC)c(OC)c1 (stereo not drawn),23,-23,0,1,-6
S=C(N/N=C/c1ccc(Cl)cc1)N1CCOCC1,15,-15,7,71*,-1
CC(C)(C)CN1CCN(CC#Cc2ccccc2)CC1CCO (stereo not drawn),18,-18,1,59*,-3
CC(=O)Nc1cccc(-n2nnc(SCC(=O)Nc3ccccc3)n2)c1,7,-7,1,6,-5
O=c1c2sc3ccccc3c2[nH]c(=S)n1CCN1CCOCC1,71*,-71,2,2,5
O=C(Nc1nc2cc3c(cc2s1)OCCO3)C1=COCCO1,/,/,-16,-12,-1
Cc1ccccc1C(=O)NCC(=O)NNC(=O)c1cccc(Cl)c1,12,-12,1,3,13
CC1=CC(=O)c2ccccc2C1=O,-2,2,-2,22,10
CC12CCC(c3nnc(SCC(=O)Nc4cccc5ccccc45)nc31)C2(C)C (stereo not drawn),-33,33,-2,4,-10
O=C(Cc1ccc(S(=O)(=O)N2CCOCC2)s1)Nc1cc(Cl)ccc1Cl,-3,3,-1,92*,-8
COc1cc2ccccc2cc1C(=O)NC1CCCC1,-34,34,6,77*,7
COc1cc(NC(=O)c2cc3ccccc3o2)c(OC)cc1Cl,-54,54,4,62*,-6
O=Cc1c(Cl)nc2ccccn12,9,-9,-1,1,-9
